Measured values pooled from the literature.
Each line is one published result; the experiments were not run side by side.
Target: Interferon-induced, double-stranded RNA-activated protein kinase (EIF2AK2, Homo sapiens, UniProt P19525)

SMILES	read-out	technique	tested at	remaining binding [%]
FC(F)(F)Oc1cccc(-c2cnc3ccc(-c4ccncc4)nn23)c1	cell-free assay	competition with immobilised ligand	5 µM	65
CN1CCN(c2cnc3c(C4CCN(C(=O)c5ccc(OC(F)(F)F)cc5N)CC4)ncnc3c2)CC1	cell-free assay	competition with immobilised ligand	1 µM	85
CN(c1nccc(-c2cnn3ncccc23)n1)C1CC1	binding		1 µM	100
O=c1nc(-c2ccccn2)sc2ccccc12	binding	competition with immobilised ligand	1 µM	100
O=C(c1ccc(Nc2ncc(Cl)c(-c3ccc(Cl)s3)n2)cc1)N1CCC(N2CCCC2)CC1	binding	competition with immobilised ligand	1 µM	14
O=C(NCC1CCOCC1)c1n[nH]cc1NC(=O)c1c(F)cccc1F	binding	competition with immobilised ligand	1 µM	100
O=C(O)c1cc(-c2ccc(C3CCNCC3)cc2)c2ccc(-c3ccc(C(F)(F)F)cc3)cc2c1	cell-free assay	competition with immobilised ligand	1 µM	100
F[C@@H]1CCN(c2nccc(-c3cnn4ncccc34)n2)C1	binding		1 µM	100
CNC(=O)[C@@H]1CC[C@@H](n2c(-c3ccc4cnccc4c3)nc3ccc(C(=O)NCc4cccc(C(N)=O)c4)cc32)C1	binding	competition with immobilised ligand	1 µM	94
c1cnn2ncc(-c3ccnc(N4CCC45COC5)n3)c2c1	binding		1 µM	100
COc1cnc(Nc2cccc(S(N)(=O)=O)c2)nc1N1CCN(c2ccccc2)CC1	binding	competition with immobilised ligand	1 µM	97
N[C@H]1CCN(c2nccc(-c3cnn4ncccc34)n2)C1	binding		1 µM	100
CCS(=O)(=O)c1cc2cc(C[C@](O)(CC(C)(C)c3ccc(F)cc3C(N)=O)C(F)(F)F)[nH]c2cn1	cell-free assay	competition with immobilised ligand	1 µM	52
CC1CCCN1c1nccc(-c2cnn3ncccc23)n1 (centres unmarked)	binding		1 µM	100
CN(C)C(=O)Cn1cc(-c2nc(C3(c4ccc(-c5cnc(N)nc5)cc4)CC3)no2)cn1	cell-free assay	competition with immobilised ligand	1 µM	100
O=C(NCCCN1CCOCC1)c1ccc(Nc2nccc(-c3cc4ccccc4s3)n2)cc1	binding	competition with immobilised ligand	1 µM	64
CCOC(=O)c1cc2cc(-c3cc(C(=O)NCc4ccc(C(=O)O)cc4)nn3C)ccc2[nH]1	cell-free assay	competition with immobilised ligand	0.1 µM	100
CCN1CCN(Cc2ccc(C(=O)Nc3ccc(C)c(Oc4ccc5c(c4)CC(=O)N5)c3)cc2C(F)(F)F)CC1	binding	competition with immobilised ligand	1 µM	96
Cc1cnc(Nc2ccc(C(=O)N3CCC(N4CCCC4)CC3)cc2)nc1-c1cc2ccccc2s1	binding	competition with immobilised ligand	1 µM	7
CN(CCCC(F)(F)F)c1nccc(-c2cnn3ncccc23)n1	binding		1 µM	100
